# Source: article PMC7473156 (European Journal of Medicinal Chemistry, 2020)
# “Also recorded” adds a separate entry of the source.
# What was measured:
# [1] = test system: VCR-R CEM cells; experiment: Mitochondrial membrane potential; format: cell-based, human; details: 24 h
# Outline: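 VCR-R CEM cells were seeded at 0.125 × 10^6 per well 4 h before 24 h exposure to 5 μM compound or DMSO. JC-1 (1 μg/mL) was applied for 1 h before harvest, with elacridar (5 μM) present […]. Cells were washed, resuspended in PBS and read by flow cytometry as the red/green fluorescence shift.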
# [2] = test system: VCR-R CEM cells; experiment: Western blot analysis of VCR-R CEM cell lysates; format: cell-based, human; details: 5 μM, 24 h
# Outline: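 VCR-R CEM cells were seeded at 2 × 10^6 per well 4 h before treatment with DMSO or 5 μM compound for 24 h. Lysates were made in RIPA, separated by SDS-PAGE and transferred to PVDF. Blots were probed for p-Akt (Ser473), total Akt, PARP, Bcl-xL and Mcl-1 (1:1000) and detected by chemiluminescence, with stain-free total protein as loading control.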
# [3] = test system: HepG2 cells; experiment: Cell death of HepG2 cells stably transfected with CYP3A4-EGFP or empty vector; format: cell-based, human; details: 15 μM, 24 h; for cell death of HepG2 cells: influence of cellular CYP3A4 overexpression: CYP3A4-EGFP versus vector
# Outline: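 HepG2 cells were lipofected with pcDNA3-CYP3A4-EGFP or pcDNA3-EGFP and kept in G418 (0.5 mg/mL) for four weeks; plasmid presence was confirmed by PCR. Cells were seeded at 0.1 × 10^6 per well, adhered overnight, then exposed to 15 μM for 24 h. Propidium iodide (5 μg/mL in PBS) staining was read by flow cytometry without FSC/SSC gating. Specific cell death was calculated against control. Mean ± SEM, three independent experiments.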
# [4] = test system: CYP3A4 overexpressing HepaRG™ cells; format: cell-based, human; details: 10 μM, 24 h
# Outline: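 HepaRG cells were differentiated in Maintenance/Metabolism medium, then lipofected with pcDNA3-CYP3A4-EGFP or pcDNA3-EGFP 16 h before treatment. Exposure was 10 μM for 24 h. Cell death was read by propidium iodide staining (5 μg/mL in PBS) and flow cytometry, with no FSC/SSC gating. Specific cell death was calculated against control. Mean ± SEM, three independent experiments.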
# [5] = test system: HepaRG™ cells; experiment: Toxicity to differentiated HepaRG cells without transfection; format: cell-based, human; details: 24 h, compared with tetrandrine; for cell viability of HepaRG cells: 10 μM; for toxicity to HepaRG cells (cell viability): 20 μM
# Outline: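 HepaRG cells were differentiated in Williams' E with GlutaMAX and Maintenance/Metabolism supplement, then exposed to compound for 24 h. Viability was read by CellTiter-Blue and normalised to vehicle control. Mean ± SEM, three independent experiments.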
# [6] = test system: human umbilical vein endothelial cells (HUVECs); experiment: HUVEC viability; format: cell-based; details: 10 μM, 24 h, compared with tetrandrine
# Outline: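 HUVECs were cultured in ECGM with 10% FCS and antibiotics/antimycotic, for at most six passages. They were seeded at […], adhered overnight, then exposed to 1, 5 or 10 μM for 24 h. Viability was read by CellTiter-Blue, with fluorescence normalised to vehicle. Mean ± SEM, three independent experiments.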
# [7] = test system: HepG2 cells; experiment: Western blot analysis of HepG2 cells; format: cell-based, human; details: 5 μM, 48 h
# Outline: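 HepG2 cells were seeded at 0.5 × 10^6 per well, adhered overnight, then treated with DMSO or 5 μM compound for 24 or 48 h. Cells were lysed in RIPA, run on SDS-PAGE and transferred to PVDF. Blots were probed with p-Akt (Ser473), total Akt, PARP, Bcl-xL and Mcl-1 antibodies (1:1000) and detected by chemiluminescence, with stain-free total protein as loading control.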
# [8] = test system: VCR-R CEM cells; experiment: Cell proliferation assay; format: cell-based, human; details: 48 h, relative proliferation at 10 μM and IC50
# Outline: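 VCR-R CEM cells (RPMI 1640, 10% FCS) were seeded at 0.02 × 10^6 per well and rested 4 h. Metabolic activity read at that point served as the zero value. Compound exposure was 48 h, with CellTiter-Blue added 2 h before the end and fluorescence read at 590 nm. IC50 was obtained by nonlinear regression; relative proliferation was also taken at 10 μM.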
# [9] = test system: VCR-R CEM cells; experiment: Apoptosis assay in combination with vincristine; format: cell-based, human; details: 1 μM compound with varying doses of VCR, 48 h
# [10] = target: P-gp (Homo sapiens, UniProt P08183); experiment: Calcein-AM retention assay in P-gp overexpressing VCR-R CEM cells; format: cell-based; details: 0.1 and 1 μM
# Outline: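 VCR-R CEM cells were loaded with calcein-AM (200 nM) plus test compound (0.1 or 1 μM) for 30 min at 37 °C. After a wash, they were kept without calcein-AM for a further 60 min at 37 °C, then analysed by flow cytometry. Geometric mean fluorescence intensity was normalised to the calcein-AM-only control.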
# [11] = test system: peripheral blood mononuclear cells (PBMCs); experiment: PBMC cell death; format: cell-based, human; details: 5 and 10 μM, 48 h, compared with RMS3 and RMS5
# Outline: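 PBMCs were isolated from anticoagulated healthy-donor blood on a Ficoll density gradient and kept in RPMI 1640 with 20% FCS and penicillin/streptomycin. Treatment started 4 h after seeding and lasted 48 h. Cells were stained with propidium iodide (5 μg/mL in PBS) and read by flow cytometry, with debris excluded and PI-positive cells counted.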
# Chain of P-gp (P08183 whole entry): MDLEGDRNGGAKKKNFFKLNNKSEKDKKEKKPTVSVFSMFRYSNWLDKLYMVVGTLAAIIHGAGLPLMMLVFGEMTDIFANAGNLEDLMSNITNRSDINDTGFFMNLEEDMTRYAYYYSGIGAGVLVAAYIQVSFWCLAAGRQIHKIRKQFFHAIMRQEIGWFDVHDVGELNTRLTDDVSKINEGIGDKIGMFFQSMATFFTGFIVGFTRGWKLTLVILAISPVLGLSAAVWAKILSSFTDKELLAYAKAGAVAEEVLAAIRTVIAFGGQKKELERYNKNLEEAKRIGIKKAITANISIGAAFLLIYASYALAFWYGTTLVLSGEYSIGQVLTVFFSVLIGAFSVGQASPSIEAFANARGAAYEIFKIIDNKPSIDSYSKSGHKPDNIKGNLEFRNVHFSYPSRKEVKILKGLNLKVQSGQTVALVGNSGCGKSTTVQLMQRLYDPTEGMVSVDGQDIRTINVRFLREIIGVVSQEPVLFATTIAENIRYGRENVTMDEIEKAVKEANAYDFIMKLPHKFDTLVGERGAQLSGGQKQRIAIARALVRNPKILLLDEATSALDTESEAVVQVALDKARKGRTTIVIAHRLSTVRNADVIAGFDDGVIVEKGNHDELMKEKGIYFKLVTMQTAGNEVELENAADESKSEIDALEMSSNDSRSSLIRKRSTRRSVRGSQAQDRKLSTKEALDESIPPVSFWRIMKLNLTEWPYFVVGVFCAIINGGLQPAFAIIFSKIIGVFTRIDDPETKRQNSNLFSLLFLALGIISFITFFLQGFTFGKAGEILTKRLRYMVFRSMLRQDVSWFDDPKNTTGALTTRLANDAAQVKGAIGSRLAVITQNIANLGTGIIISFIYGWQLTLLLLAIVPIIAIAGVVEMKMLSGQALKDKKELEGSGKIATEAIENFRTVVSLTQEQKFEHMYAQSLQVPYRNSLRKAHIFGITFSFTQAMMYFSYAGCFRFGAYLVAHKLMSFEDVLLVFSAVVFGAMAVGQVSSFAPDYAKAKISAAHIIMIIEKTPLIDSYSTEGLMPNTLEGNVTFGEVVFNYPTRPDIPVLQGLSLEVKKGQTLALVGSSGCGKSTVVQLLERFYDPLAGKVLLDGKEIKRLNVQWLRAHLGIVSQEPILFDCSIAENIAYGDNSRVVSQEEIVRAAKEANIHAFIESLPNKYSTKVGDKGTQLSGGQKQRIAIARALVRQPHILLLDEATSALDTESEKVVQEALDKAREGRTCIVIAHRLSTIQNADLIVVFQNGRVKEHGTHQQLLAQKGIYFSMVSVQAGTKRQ
Structure (SMILES),mitochondrial membrane potential ΔΨm (JC-1 shift towards green fluorescence) [1],PARP cleavage [2],cytotoxicity against HepG2 cells in comparison to tetrandrine [3],toxicity to HepaRG cells (cell viability) [5],other results
"COc1cc2c3cc1Oc1c(OC)c(OC)cc4c1C(Cc1cccc(c1)Oc1ccc(cc1)CC3N(C)CC2)N(C)CC4 (racemic) [RMS1, (±)-12-Desmethoxytetrandrine and –isotetrandrine]",no such an effect,detected,generally increased cytotoxicities,,
"COc1cc2c3cc1Oc1c(OC)c(OC)cc4c1C(Cc1cccc(c1)Oc1ccc(cc1)CC3N(C)CC2)N(C)CC4 (racemic) [RMS2, (±)-12-Desmethoxytetrandrine and –isotetrandrine]",,,generally increased cytotoxicities,significantly more toxic to HepaRG™ cells than tetrandrine,cell death of CYP3A4 overexpressing HepaRG cells versus empty vector [4]: strongest effect on cell viability; cell viability of HepaRG cells [5]: strongly decreased cell viability
"COc1cc2c3cc1Oc1c(OC)c(OC)cc4c1C(Cc1ccc(OC(F)(F)F)c(c1)Oc1ccc(cc1)CC3N(C)CC2)N(C)CC4 (racemic) [RMS3, (±)-12-Desmethoxy-12-trifluoromethoxytetrandrine and –isotetrandrine]",,detected,generally increased cytotoxicities; also recorded: strongly increased cytotoxicites,,viability of HUVECs [6]: slightly stronger effect on the viability of HUVECs than tetrandrine
"COc1cc2c3cc1Oc1c(OC)c(OC)cc4c1C(Cc1ccc(OC(F)(F)F)c(c1)Oc1ccc(cc1)CC3N(C)CC2)N(C)CC4 (racemic) [RMS4, (±)-12-Desmethoxy-12-trifluoromethoxytetrandrine and –isotetrandrine]",,detected,generally increased cytotoxicities,significantly more toxic to HepaRG™ cells than tetrandrine,cell viability of HepaRG cells [5]: slightly; p-Akt levels [7]: reduced
"COc1cc2c3cc1Oc1c(OC)c(OC)cc4c1C(Cc1cc(cs1)Oc1ccc(cc1)CC3N(C)CC2)N(C)CC4 (racemic) [RMS5, (±)-Ring C thiophene analogues of tetrandrine and –isotetrandrine]",,,generally increased cytotoxicities; also recorded: strongly increased cytotoxicites,,expression of Bcl-XL and Mcl-1 [7]: slightly diminished; p-Akt levels [7]: reduced
"COc1cc2c3cc1Oc1c(OC)c(OC)cc4c1C(Cc1cc(cs1)Oc1ccc(cc1)CC3N(C)CC2)N(C)CC4 (racemic) [RMS6, (±)-Ring C thiophene analogues of tetrandrine and –isotetrandrine]",no such an effect,,,significantly less toxic than tetrandrine,inhibition of proliferation of VCR-R CEM cells [8]: nearly inactive; also recorded: no direct effect on proliferation; sensitization of VCR-R CEM cells to vincristine (apoptosis) [9]: successfully sensitized VCR-R CEM cells to VCR; prevention of efflux of calcein-AM (P-gp inhibition) [10]: inhibition of P-gp
"COc1cc2c3cc1Oc1c(OC)c(OC)cc4c1C(Cc1ccc(Cl)c(c1)Oc1ccc(cc1)CC3N(C)CC2)N(C)CC4 (racemic) [RMS7, (±)-12-Desmethoxy-12-chlorotetrandrine and –isotetrandrine]",no such an effect,,generally increased cytotoxicities,,
"COc1cc2c3cc1Oc1c(OC)c(OC)cc4c1C(Cc1ccc(Cl)c(c1)Oc1ccc(cc1)CC3N(C)CC2)N(C)CC4 (racemic) [RMS8, (±)-12-Desmethoxy-12-chlorotetrandrine and –isotetrandrine]",,detected,generally increased cytotoxicities,significantly more toxic to HepaRG™ cells than tetrandrine,cell viability of HepaRG cells [5]: slightly; sensitization of VCR-R CEM cells to vincristine (apoptosis) [9]: most potent analogue as it significantly increased apoptosis at 0.01 μM VCR
"COc1cc2c3cc1Oc1c(OC)c(OC)cc4c1C(CCCCOc1ccc(cc1)CC3N(C)CC2)N(C)CC4 (racemic) [RMS9, (±)-Ring C propylidene analogues of tetrandrine and –isotetrandrine]",no such an effect,,,significantly less toxic than tetrandrine,inhibition of proliferation of VCR-R CEM cells [8]: nearly inactive; sensitization of VCR-R CEM cells to vincristine (apoptosis) [9]: all but RMS9 and RMS10 were able to sensitize; prevention of efflux of calcein-AM (P-gp inhibition) [10]: strongly reduces it
"COc1cc2c3cc1Oc1c(OC)c(OC)cc4c1[C@@H](Cc1ccc(O)c(c1)Oc1ccc(cc1)C[C@@H]3N(C)CC2)N(C)CC4 [berbamine, reference compound]",,,,,cell death of HepG2 cells: influence of cellular CYP3A4 overexpression [3]: not significantly increased
"COc1cc2c(cc1OC)[C@@H](Cc1ccc(Oc3cc(C[C@@H]4c5cc(OC)c(OC)cc5CCN4C)ccc3O)cc1)N(C)CC2 [dauricine, reference compound]",,,,,cell death of HepG2 cells: influence of cellular CYP3A4 overexpression [3]: not significantly increased
"COc1ccc2cc1Oc1ccc(cc1)C[C@H]1c3cc(c(OC)cc3CCN1C)Oc1c(OC)c(OC)cc3c1[C@H](C2)N(C)CC3 [tetrandrine, reference compound]",no such an effect,,,,percentage of dead PBMCs [11]: highest percentage of dead PBMCs
